Experimental findings from ChEMBL document CHEMBL4706647, “Development and optimization of halogenated vinyl sulfones as Nrf2 activators for the treatment of Parkinson's disease” (Eur J Med Chem, 2021) are described below.

Each structure is given as a SMILES string. Active and inactive are the calls of the source. The rule behind the calls is not given here.

The target of data set [1] is T1, Nuclear factor erythroid 2-related factor 2 (Mus musculus) (UniProt Q60795).
T1 sequence (whole entry): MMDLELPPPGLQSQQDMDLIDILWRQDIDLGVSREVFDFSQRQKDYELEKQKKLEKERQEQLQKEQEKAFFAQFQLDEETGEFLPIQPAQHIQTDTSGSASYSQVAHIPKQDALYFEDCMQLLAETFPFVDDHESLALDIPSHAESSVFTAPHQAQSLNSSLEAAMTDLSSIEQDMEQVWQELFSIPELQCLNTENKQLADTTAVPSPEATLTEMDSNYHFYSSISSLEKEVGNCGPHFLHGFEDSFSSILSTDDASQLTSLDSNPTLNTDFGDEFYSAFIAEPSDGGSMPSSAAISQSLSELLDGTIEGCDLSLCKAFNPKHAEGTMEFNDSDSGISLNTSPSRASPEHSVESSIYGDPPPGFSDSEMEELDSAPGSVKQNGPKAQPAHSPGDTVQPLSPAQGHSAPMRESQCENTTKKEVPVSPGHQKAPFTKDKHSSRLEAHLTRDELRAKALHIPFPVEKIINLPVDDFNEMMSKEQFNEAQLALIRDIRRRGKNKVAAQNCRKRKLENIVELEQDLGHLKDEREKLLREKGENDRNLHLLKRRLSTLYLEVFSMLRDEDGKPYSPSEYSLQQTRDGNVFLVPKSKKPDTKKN
The data set is described as follows: Activation of Nrf2 in mouse BV-2 cells assessed as increase in HO1 expression at 10 uM after 6 hrs by Western blot analysis relative to control. It is filed as cell-based. As to conditions: filed as activator. A digest of the protocol:
(§1)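 BV-2 microglia grown in RPMI-1640 with 10% FBS, penicillin-streptomycin and 2 mM L-glutamine at 37 °C, 5% CO2. Cells exposed to a range of concentrations for 6 h, then HO-1, GCLC, GCLM and SOD1 protein measured by Western blot. Band intensity normalized to β-actin and given as fold of vehicle control. Mean ± SEM, n = 3, three separate experiments.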

In data set [2] the target is T1, Nuclear factor erythroid 2-related factor 2 (Mus musculus). The data set is described as follows: Activation of Nrf2 in mouse BV-2 cells assessed as increase in HO1 mRNA expression at 1 uM after 6 hrs by RT-qPCR analysis relative to control. It counts as cell-based. The following applies: filed as activator. The essentials: (§2)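 BV-2 cells exposed to a range of concentrations for 6 h. Ho1, Gclc, Gclm and Sod1 mRNA quantified by RT-qPCR and expressed relative to vehicle-treated control. Mean ± SEM, n = 3; Student's t-test.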

Data set [3] in a line: Cytotoxicity against mouse BV-2 cells assessed cell viability at 1 uM measured after 6 hrs by Ez-cytox reagent based assay relative to control. As to conditions: read-out: Activity. The essentials:
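BV-2 cells (1.0 × 10⁴/well) grown 24 h at 37 °C, 5% CO2, then treated 6 h at […]. Viability expressed as percent of control.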

The subject of data set [4] is Mus musculus. As to the kind of experiment: Neuroprotective activity in MPTP-induced C57BL/6 mouse model of Parkinson's disease assessed as […] TH-immunoreactive fiber density at 30 mg/kg, po pretreated for 1 day followed by MPTP challenge and subsequent compound dosing for 2 days measured 6 days post-MPTP challenge by immunohistochemistry. It counts as functional, organism-based. The following applies: time 7.0 day. The essentials:
(§3)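 Male C57BL/6 mice, 10 weeks old, 23–26 g, n = 10 per group. Dosed 30 mg/kg p.o. for 3 consecutive days in 10% N-methyl-2-pyrrolidone/20% Tween-80 in water. On day 2, MPTP-HCl 20 mg/kg i.p. given four times at 2 h intervals. Coat-hanger (scored 1–5, test done twice) and vertical grid tests run 6 days after MPTP. Brains taken next day for anti-TH immunohistochemistry (1:1000, DAB).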

Data set [5] addresses T2, Nuclear factor erythroid 2-related factor 2 (Homo sapiens, UniProt Q16236).
T2 sequence (Q16236 whole entry): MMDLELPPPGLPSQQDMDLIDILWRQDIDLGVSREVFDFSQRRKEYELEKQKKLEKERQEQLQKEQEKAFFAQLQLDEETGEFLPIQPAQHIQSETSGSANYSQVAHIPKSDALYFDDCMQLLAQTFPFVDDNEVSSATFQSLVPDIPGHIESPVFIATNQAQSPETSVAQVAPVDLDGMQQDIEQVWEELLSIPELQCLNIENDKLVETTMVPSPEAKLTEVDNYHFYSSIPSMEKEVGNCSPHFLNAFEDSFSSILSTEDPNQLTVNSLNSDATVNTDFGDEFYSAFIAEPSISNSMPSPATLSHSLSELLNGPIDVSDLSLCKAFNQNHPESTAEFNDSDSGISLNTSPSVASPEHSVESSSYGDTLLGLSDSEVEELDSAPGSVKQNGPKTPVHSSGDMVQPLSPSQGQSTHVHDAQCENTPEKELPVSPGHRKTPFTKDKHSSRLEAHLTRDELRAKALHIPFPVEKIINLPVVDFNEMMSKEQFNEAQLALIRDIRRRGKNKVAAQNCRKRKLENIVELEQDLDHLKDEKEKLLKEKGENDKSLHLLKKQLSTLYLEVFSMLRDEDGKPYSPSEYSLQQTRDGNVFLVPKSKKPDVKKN
As to the kind of experiment: Activation of Nrf2 (unknown origin) expressed in human U2OS cells co-expressing Keap1 assessed as increase in Nrf2 nuclear translocation incubated for 6 hrs under dark condition by pathhunter assay. It counts as cell-based.

Data set [6] concerns the target T1, Nuclear factor erythroid 2-related factor 2 (Mus musculus). As to the kind of experiment: Activation of Nrf2 in mouse BV-2 cells assessed as increase in GCLC expression at 10 uM after 6 hrs by Western blot analysis relative to control. It counts as cell-based. The following applies: filed as activator. A digest of the protocol:
as §1
Background: A western blot detects proteins with antibodies after separation by electrophoresis.

In data set [7] the test system is Mus musculus. As to the kind of experiment: Neuroprotective activity in MPTP-induced C57BL/6 mouse model of Parkinson's disease assessed as ability to pull and climb to the top of the hanger at 30 mg/kg, po pretreated for 1 day followed by MPTP challenge and subsequent compound dosing for 2 days measured 6 days post MPTP challenge by coat-hanger test. The following applies: time 7.0 day. It is filed as functional, organism-based. A digest of the protocol:
as §3

Data set [8] has as its system Mus musculus. As to the kind of experiment: Neuroprotective activity in MPTP-induced C57BL/6 mouse model of Parkinson's disease assessed as reduction in time to turn at 30 mg/kg, po pretreated for 1 day followed by MPTP challenge and subsequent compound dosing for 2 days measured 6 days post MPTP challenge by vertical grid test. It counts as functional, organism-based. As to conditions: time 7.0 day. The essentials:
as §3

The target of data set [9] is T1, Nuclear factor erythroid 2-related factor 2 (Mus musculus). The data set is described as follows: Activation of Nrf2 in mouse BV-2 cells assessed as increase in nuclear Nrf2 levels at 10 uM after 6 hrs by Western blot analysis relative to control. It is filed as cell-based. As to conditions: filed as activator.
For data set [10] the target is unchanged. As to the kind of experiment: Activation of Nrf2 in mouse BV-2 cells assessed as increase in Gclm mRNA expression after 6 hrs by RT-qPCR analysis. It counts as cell-based. The following applies: filed as activator, dose 0.03-1 µM. The essentials:
as §2

For the next data set, the target named is CYP2C19 (Homo sapiens, UniProt P33261). The data set is described as follows: Inhibition of CYP2C19 (unknown origin) assessed as residual activity. It is filed as ADME.
Chain of CYP2C19 (P33261 whole entry): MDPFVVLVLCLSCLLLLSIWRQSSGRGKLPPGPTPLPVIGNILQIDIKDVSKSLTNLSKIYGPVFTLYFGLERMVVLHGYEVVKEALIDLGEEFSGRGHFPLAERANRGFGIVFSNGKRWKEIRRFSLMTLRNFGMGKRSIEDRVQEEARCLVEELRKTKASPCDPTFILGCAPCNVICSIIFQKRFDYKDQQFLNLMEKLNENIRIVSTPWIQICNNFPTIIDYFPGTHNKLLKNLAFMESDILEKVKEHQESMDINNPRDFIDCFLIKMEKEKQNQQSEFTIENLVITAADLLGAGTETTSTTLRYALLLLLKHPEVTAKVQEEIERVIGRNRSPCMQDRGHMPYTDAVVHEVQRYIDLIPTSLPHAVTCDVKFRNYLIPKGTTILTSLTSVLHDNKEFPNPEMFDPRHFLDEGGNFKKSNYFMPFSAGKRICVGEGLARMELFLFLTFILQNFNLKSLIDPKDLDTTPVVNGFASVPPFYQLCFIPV
The nature of data set [11]: Cytotoxicity against mouse BV-2 cells assessed cell viability at 10 uM measured after 6 hrs by Ez-cytox reagent based assay relative to control. As to conditions: read-out: Activity.
In data set [12] the target is T1, Nuclear factor erythroid 2-related factor 2 (Mus musculus). As to the kind of experiment: Activation of Nrf2 in mouse BV-2 cells assessed as increase in Sod1 mRNA expression at 1 uM after 6 hrs by RT-qPCR analysis relative to control. The following applies: filed as activator. It is filed as cell-based. The essentials:
as §2

A further data set concerns the target CYP2D6 (Homo sapiens, UniProt P10635). As to the kind of experiment: Inhibition of CYP2D6 (unknown origin) assessed as residual activity. It is filed as ADME.

Chain of CYP2D6 (P10635 whole entry): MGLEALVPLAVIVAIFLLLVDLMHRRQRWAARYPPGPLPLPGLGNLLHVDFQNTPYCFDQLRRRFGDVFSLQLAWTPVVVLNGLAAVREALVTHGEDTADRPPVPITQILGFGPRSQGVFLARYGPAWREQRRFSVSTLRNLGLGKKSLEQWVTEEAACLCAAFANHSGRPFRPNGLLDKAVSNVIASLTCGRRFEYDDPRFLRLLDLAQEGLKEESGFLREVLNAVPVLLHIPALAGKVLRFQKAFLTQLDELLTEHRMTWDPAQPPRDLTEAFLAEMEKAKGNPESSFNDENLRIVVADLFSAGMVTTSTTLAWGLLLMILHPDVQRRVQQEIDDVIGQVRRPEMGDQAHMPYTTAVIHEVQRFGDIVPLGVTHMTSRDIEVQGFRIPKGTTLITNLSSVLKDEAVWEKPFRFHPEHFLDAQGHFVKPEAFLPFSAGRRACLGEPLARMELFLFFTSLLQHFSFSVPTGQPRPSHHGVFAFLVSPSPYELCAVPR

Consider `O=S(=O)(/C=C/c1ncccc1Cl)c1ccccc1Cl`, for which the fold change (FC) is 17.6 in [1]; 6 in data set [2]; 8.5 in [6]; 22.6 in data set [9]; 2.5 in data set [12]. The viability at 6 h, 1 µM in [3] was determined as 98.9%. Moreover, the Activity entry in the data set on Mus musculus [4], in the data set on Mus musculus [7] and with Mus musculus [8] was “Active” throughout. Besides, the concentration giving a half-maximal response (EC50) (in general, the midpoint of the concentration-response curve) in data set [5] is 26 nM. Also, the Activity entry in data set [10] was “Dose-dependent effect”. The activity came to 27.8% on CYP2C19 and 88% at CYP2D6. The viability at 6 h, 10 µM in [11] is 100%.
